Results on 3 molecules are retold here after paper PMC4415852 (Cancer cell, 2015).

SMILES strings stand for the structures.

Data set [1] relates to BMCs transformed with the Hoxa9/Meis1 oncogenes (HM-2). As to the kind of experiment: MTT cell viability assay, Hoxa9/Meis1 transformed BMCs. The note with it: HM-2 BMCs, 7 days. It counts as cell-based, murine. The essentials: (§1)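 Cells were plated with test compound or 0.25% DMSO and kept at 37 °C for 7 days. At day 4 the media was changed, viable cell numbers were reset to the starting density and compound was re-added. Read-out was MTT with absorbance at 570 nm, from titration curves. Mean ± SD, n = 4. Non-MLL lines were HL-60, NB4 and Jurkat; murine bone marrow cells were Hoxa9/Meis1-transformed.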

In data set [2] the test system is human leukemia cell lines without MLL translocations. Put plainly: MTT assay, human leukemia cell lines without MLL translocations. It counts as cell-based. As to conditions: in words. The essentials: as §1
The nature of data set [3]: Pharmacokinetic studies in mice. It counts as in vivo. The note with it: single intravenous or oral dose.
In data set [4] the test system is MLL-AF9 leukemia. Put plainly: Bone marrow transplantation model of murine MLL-AF9 leukemia. The note with it: for increase of median survival: MI-463 50 mg/kg, MI-503 80 mg/kg, twice daily oral gavage, 10 days. The class given is in vivo.
Data set [5] has as its system MLL leukemia patient samples. Put plainly: Methylcellulose colony forming assay, MLL leukemia primary patient samples. The class given is cell-based, human. The note with it: at submicromolar or low micromolar concentrations, 14 days. The essentials:
(§2)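 Primary cells (peripheral blood mononuclear, thawed) were pre-cultured 24 hr in RPMI-1640 with 10% FBS, 1% penicillin/streptomycin, 10 ng/mL human IL-3 and 10 ng/mL IL-6 plus SCF. They were then plated in duplicate at 7.5–15 × 10^4 cells in cytokine-supplemented methylcellulose containing test compound or DMSO. Incubation was 14 days at 37 °C, 5% CO2, followed by iodonitrotetrazolium chloride staining. Colony counts were normalized to DMSO; mean ± SD, n = 2.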

Data set [6] relates to control AML patient samples. The class given is cell-based, human. As to conditions: except at the highest concentration (6 μM) in the AML-9571 sample. The procedure, abridged:
as §2

Data set [7] concerns MLL leukemia patient samples. As to the kind of experiment: Cell viability assay in primary MLL leukemia patient samples. It counts as cell-based, human. The note with it: 7 days of treatment, in words. The essentials: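 Primary AML cells (mononuclear cells from peripheral blood, isolated by density gradient and red cell lysis, frozen in 10% DMSO) were exposed to test compound or 0.25% DMSO vehicle for 7 days. Stains were anti-human CD45, CD34 and CD38, then Annexin V and 7-AAD, with ≥2 × 10^5 events per sample by flow cytometry. Annexin V/7-AAD double negative cells counted as viable, shown as % of DMSO. Blasts were hCD45+. Mean ± SD, n = 2.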

Data set [8] is described as follows: Tolerability in normal C57BL/6 mice. It counts as in vivo. As to conditions: 10 days, twice daily oral gavage. The essentials:
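Normal C57BL/6 mice received test compound or vehicle by oral gavage twice daily for 10 days, the same regimen as the leukemia survival studies. Body weight, organ weight and tissue damage were assessed afterwards.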

The subject of data set [9] is MV4;11 human MLL leukemia cells. The note with it: for inhibition of tumor growth: once daily i.p., MI-503 60 mg/kg, MI-463 35 mg/kg, in words.
For data set [10], the target named is T1, menin (Homo sapiens, UniProt O00255).
T1 sequence (O00255 1-610): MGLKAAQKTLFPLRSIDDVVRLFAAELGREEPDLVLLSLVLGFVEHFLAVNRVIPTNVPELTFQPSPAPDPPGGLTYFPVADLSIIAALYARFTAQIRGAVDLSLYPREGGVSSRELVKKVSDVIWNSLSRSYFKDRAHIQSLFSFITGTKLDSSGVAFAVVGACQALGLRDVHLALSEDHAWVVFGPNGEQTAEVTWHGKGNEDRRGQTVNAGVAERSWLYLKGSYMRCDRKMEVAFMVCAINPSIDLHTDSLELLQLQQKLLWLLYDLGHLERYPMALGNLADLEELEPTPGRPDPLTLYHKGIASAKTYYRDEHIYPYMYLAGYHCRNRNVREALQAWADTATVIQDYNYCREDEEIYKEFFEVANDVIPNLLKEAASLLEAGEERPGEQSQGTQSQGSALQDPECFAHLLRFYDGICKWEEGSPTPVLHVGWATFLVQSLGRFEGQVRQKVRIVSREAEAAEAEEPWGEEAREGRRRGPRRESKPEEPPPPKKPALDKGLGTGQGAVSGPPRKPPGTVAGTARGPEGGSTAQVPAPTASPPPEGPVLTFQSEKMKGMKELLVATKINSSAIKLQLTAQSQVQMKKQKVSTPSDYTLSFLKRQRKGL
Put plainly: Isothermal Titration Calorimetry, binding to menin. The note with it: in words. In general terms: ITC needs no label: the signal is the heat of the interaction.

The test system of data set [11] is murine bone marrow cells (BMC) transformed with the MLL-AF9 oncogene. As to the kind of experiment: MTT cell viability assay, MLL-AF9 transformed BMCs. The note with it: read-out: half-maximal growth inhibitory concentration (GI50); after 7 days of treatment. The class given is cell-based. The procedure, abridged:
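Leukemia cells were plated and exposed to a test compound titration or 0.25% DMSO at 37 °C for 7 days. On day 4, media was changed, viable cell numbers were reset to the starting density and compound was re-supplied. Viability was read by MTT absorbance at 570 nm from titration curves. n = 4, mean ± SD.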
(In general: Tetrazolium assays rely on reduction of a dye to a coloured formazan, in cell work by metabolically active cells.)

Data set [12] deals with MV4;11 human leukemia cells expressing MLL-AF4. As to the kind of experiment: Long term viability study in MV4. It counts as cell-based. As to conditions: MV4;11, at day 10, first treatment phase. The essentials:
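Cycle of 10 days exposure to test compound at several concentrations, 10 days wash-out without compound, then 10 further days of re-treatment. Viable cell numbers were normalized to the DMSO control. Values are means of duplicates ± SD. The day-10 read-out is taken from the first exposure phase.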

Data set [13] deals with T2, menin-MLL-AF9 interaction (Homo sapiens, UniProt O00255).
T2 sequence (O00255 1-610): T1 sequence (O00255 1-610)
As to the kind of experiment: Co-immunoprecipitation in HEK293 cells transfected with MLL-AF9. It counts as cell-based. As to conditions: at sub-micromolar concentrations.

The nature of data set [14]: Metabolic stability. The class given is in vitro ADME. As to conditions: in words.

In the case of `Cc1c(CN2CCC(Nc3ncnc4sc(CC(F)(F)F)cc34)CC2)ccc2[nH]c(C#N)cc12` [MI-463], the “effect on cell growth inhibition” value in [1] is listed as “no effect”. The growth suppressive activity result in [2] is recorded as “only a minimal effect”. In addition, in [3], the oral bioavailability is listed as ~ 45%. In addition, the “increase of median survival” value in data set [4] is ~ 70%. Besides, in [4] (MLL-AF9 leukemia mice, 10 days of treatment, twice daily p.o.), the “body weight loss / tolerability” value was “no significant body weight loss”. In addition, in [5], the “reduction in colony number” value is “over 50%”. In addition, in data set [6], the “effect on colony formation” value is listed as “little effect”. Besides, in [7], the “effect on cell growth and blast population” value is “marked decrease”. Also, in data set [8], the “body weight, organ weight, tissue damage” value is on record as “no decrease in body weight, organ weight or tissue damage”. Moreover, the “inhibition of tumor growth” value in data set [9] is “strong inhibition”.

Consider `Cc1c(CN2CCC(Nc3ncnc4sc(CC(F)(F)F)cc34)CC2)ccc2c1cc(C#N)n2Cc1cn[nH]c1` [MI-503], for which the “binding affinity to menin” value in [10] is on record as “low nanomolar”. The results for the GI50 in data set [11] and in data set [12] were 220 nM and 200 nM, respectively. Besides, the “effect on cell growth inhibition” value in data set [1] is recorded as “no effect”. For the same molecule, in data set [2], the growth suppressive activity result was “only a minimal effect”. Moreover, the “inhibition of the menin-MLL-AF9 interaction” value in data set [13] is on record as “effectively inhibit”. Further, in data set [3], the oral bioavailability came out at 75%. Moreover, in [4], the “increase of median survival” value is ~ 45%. For the same molecule, the “reduction in colony number” value in [5] is recorded as “over 50%”. The “effect on colony formation” value in [6] was “little effect”. Moreover, the “body weight, organ weight, tissue damage” value in data set [8] is on record as “no decrease in body weight, organ weight or tissue damage”. The “reduction in MV4;11 tumor volume” value in data set [9] (60 mg/kg once daily i.p.) is “over 80%”. The “inhibition of tumor growth” value in data set [9] is on record as “strong inhibition”.

Consider `CC1(C)CN=C(N2CCN(c3ncnc4sc(CC(F)(F)F)cc34)CC2)S1` [MI-2-2], for which the metabolic stability entry in data set [14] was “very poor”.
